{
  "source": "ChEMBL document CHEMBL4177662",
  "about": "“Phosphamide-containing diphenylpyrimidine analogues (PA-DPPYs) as potent focal adhesion kinase (FAK) inhibitors with enhanced activity against pancreatic cancer cell lines” (Bioorg Med Chem, 2017)",
  "key": {"ASPC1 [1]": {"system": "ASPC1", "assay": "Induction of apoptosis in human Aspc-1 cells assessed as early apoptotic cells at 5 uM after 72 hrs by Annexin V-FITC/propidium iodide staining-based flow cytometry (reference value: 0%)", "format": "functional", "procedure,_shortened": "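AsPC-1 cells (3 to 5×10^5 per well) were treated with DMSO solvent control or compound for 72 h in medium with 5% FBS. Cells were then stained with Annexin V-FITC and propidium iodide and analysed by flow cytometry. One representative experiment shown.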"}, "ASPC1 [2]": {"system": "ASPC1", "assay": "Antiproliferative activity against human Aspc-1 cells assessed as cell viability at 8 uM after 72 hrs by MTT assay (reference value: 97%)", "format": "functional", "settings": "ASPC1, 72 h, read-out: Activity"}, "ASPC1 [3]": {"system": "ASPC1", "assay": "Cell cycle arrest in human Aspc-1 cells assessed as accumulation at S phase at 2.5 uM after 72 hrs by propidium iodide staining-based flow cytometry (reference value: 59.70%)", "format": "functional"}, "[4]": {"molecular_target": "T1, Aurora kinase A (Homo sapiens) (UniProt O14965)", "T1 sequence (whole entry)": "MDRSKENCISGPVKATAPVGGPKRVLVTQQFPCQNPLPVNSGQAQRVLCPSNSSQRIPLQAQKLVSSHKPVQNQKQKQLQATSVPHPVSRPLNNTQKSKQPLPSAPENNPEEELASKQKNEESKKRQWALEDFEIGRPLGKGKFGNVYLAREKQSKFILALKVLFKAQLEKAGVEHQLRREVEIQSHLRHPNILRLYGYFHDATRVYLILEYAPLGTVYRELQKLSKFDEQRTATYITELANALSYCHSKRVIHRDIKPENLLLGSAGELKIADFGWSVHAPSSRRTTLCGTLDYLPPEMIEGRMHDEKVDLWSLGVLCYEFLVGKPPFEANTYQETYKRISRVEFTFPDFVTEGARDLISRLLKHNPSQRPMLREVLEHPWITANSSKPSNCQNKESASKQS", "assay": "Inhibition of recombinant full length His-tagged human Aurora A expressed in baculovirus expression system at 100 nM relative to control", "procedure,_shortened": "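Percent inhibition of kinase activity at a single 100 nM test concentration, from an outsourced biochemical profiling screen.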"}, "ASPC1 [5]": {"system": "ASPC1", "assay": "Cell cycle arrest in human Aspc-1 cells assessed as accumulation at S phase at 1 uM after 72 hrs by propidium iodide staining-based flow cytometry (reference value: 59.70%)", "format": "functional"}},
  "data": [
    {"smiles": "CCOP(=O)(CCCOc1ccc(Nc2ncc([N+](=O)[O-])c(Nc3ccccc3C(=O)NC)n2)cc1)N1CCOCC1", "note": "(stereo not given)", "values": [
      {"measurement": "Activity", "setting": "ASPC1 [1]", "value": 16.3, "unit": "%"},
      {"measurement": "viability at 8 µM", "setting": "ASPC1 [2]", "value": 16.8, "unit": "%"},
      {"measurement": "Activity", "setting": "ASPC1 [3]", "value": 28, "unit": "%"},
      {"measurement": "inhibition", "setting": "[4]", "value": 48, "unit": "%"},
      {"measurement": "Activity", "setting": "ASPC1 [5]", "value": 48.41, "unit": "%"}
    ]}
  ]
}
